These results are taken from article PMC10692477 (Acta Pharmaceutica Sinica. B, 2023).

One data set has as its system BaF3/TEL-AXL cells. Put plainly: BaF3/TEL-AXL cell viability. It counts as cell-based. The settings on record: 48 h, read-out: IC50 Cell viability.
A short description of data set [1]: Pharmacokinetics in ICR mice. It counts as in vivo. The following applies: mouse, serum.
In data set [2] the test system is BaF3/TEL-AXL mouse xenograft. Put plainly: BaF3/TEL-AXL cell-derived mouse xenograft model. The settings on record: for body weight of tumor-bearing mice during the treatment: 4 and 20 mg/kg po qd.
The test system of data set [3] is AXL signaling pathway. Put plainly: GAS6-stimulated AXL signaling in NCI-H1299 cells, Western blot. It counts as cell-based. The settings on record: NCI-H1299, 1 h treatment, GAS6 500 ng/mL 15 min. The method in brief: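 NCI-H1299 cells in exponential growth were serum-deprived for 24 h, then given the test compound for 1 h and stimulated with GAS6 500 ng/mL for 15 min. Lysis was in 1× SDS sample buffer, followed by 10% SDS-PAGE and nitrocellulose transfer.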
In general terms: A western blot detects proteins with antibodies after separation by electrophoresis.

The next data set addresses T1, AXL kinase (Homo sapiens, UniProt P30530).
T1 sequence (P30530 26-894): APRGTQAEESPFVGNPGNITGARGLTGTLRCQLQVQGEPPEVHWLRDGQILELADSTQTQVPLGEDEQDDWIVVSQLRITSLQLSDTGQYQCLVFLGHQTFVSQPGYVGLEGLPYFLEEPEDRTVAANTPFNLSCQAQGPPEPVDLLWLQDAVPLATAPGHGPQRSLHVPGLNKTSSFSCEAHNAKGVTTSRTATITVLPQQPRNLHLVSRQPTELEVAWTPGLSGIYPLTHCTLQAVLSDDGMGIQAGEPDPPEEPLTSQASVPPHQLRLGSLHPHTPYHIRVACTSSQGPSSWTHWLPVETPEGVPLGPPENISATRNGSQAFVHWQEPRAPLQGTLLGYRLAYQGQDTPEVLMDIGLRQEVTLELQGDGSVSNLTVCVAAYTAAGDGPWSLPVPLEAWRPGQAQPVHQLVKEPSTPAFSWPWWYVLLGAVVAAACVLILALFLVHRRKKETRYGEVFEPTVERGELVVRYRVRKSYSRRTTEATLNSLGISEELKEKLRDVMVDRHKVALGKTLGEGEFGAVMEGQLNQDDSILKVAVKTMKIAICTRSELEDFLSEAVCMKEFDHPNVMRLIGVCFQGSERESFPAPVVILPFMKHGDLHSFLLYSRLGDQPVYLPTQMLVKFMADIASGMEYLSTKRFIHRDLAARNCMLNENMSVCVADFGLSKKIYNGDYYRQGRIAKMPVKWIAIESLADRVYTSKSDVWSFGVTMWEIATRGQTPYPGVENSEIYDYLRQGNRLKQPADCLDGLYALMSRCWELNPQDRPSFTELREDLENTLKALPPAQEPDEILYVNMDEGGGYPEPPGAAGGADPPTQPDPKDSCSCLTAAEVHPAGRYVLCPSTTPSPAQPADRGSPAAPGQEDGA
As to the kind of experiment: AXL kinase inhibition, ELISA. It counts as biochemical. The following applies: IC50 AXL kinase, ELISA; mean ± SD of two independent experiments. A general note: In an ELISA, binding on a coated surface is turned into a signal by an enzyme label.

Another data set has as its target c-Met kinase (Homo sapiens, UniProt P08581). Put plainly: c-Met kinase inhibition, ELISA. It counts as biochemical. The method in brief:
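c-Met inhibition was measured by an ELISA-based kinase assay following a previously reported method. IC50 values were calculated from inhibition curves with a modified 4-parameter logistic model, from at least two separate experiments.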

Another data set has as its system EBC-1 cells. As to the kind of experiment: EBC-1 cell viability. The following applies: Homo sapiens, EBC-1, 72 h, read-out: IC50 viability of EBC-1 cells. Type of data set: cell-based. The method in brief: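 EBC-1 cells were seeded at low density in growth medium and incubated overnight. They were then treated with graded concentrations of the test compound for 72 h. Viability was read by CCK-8, and IC50 was obtained by four-parameter concentration–response curve fitting.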

For another data set, the system named is AXL phosphorylation. As to the kind of experiment: Intratumoral AXL phosphorylation, immunoblotting of tumor tissues. Type of data set: in vivo, nude mice. The following applies: tumor tissues 1 h after last dosage; 4 and 20 mg/kg groups.
The subject of data set [4] is SNU449 cells. As to the kind of experiment: GAS6-stimulated SNU449 cell invasion. It counts as cell-based. The settings on record: 20 nmol/L, GAS6 500 ng/mL, 24 h. The method in brief:
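SNU449 cells were seeded in top chambers with matrigel-coated membrane inserts. The lower chamber held serum-free medium with GAS6 500 ng/mL, and the test compound was added to both sides. After 24 h, non-invading cells were removed. Invaded cells were fixed in 90% ethanol for 1 h, stained with 0.1% crystal violet for 15 min at room temperature, and imaged.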

Data set [5] relates to NCI-H1299 cells. As to the kind of experiment: GAS6-stimulated NCI-H1299 cell migration. Type of data set: cell-based. The following applies: 20 nmol/L, GAS6 500 ng/mL, 24 h. The method in brief: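 NCI-H1299 cells (1.5 × 10^5 per well) in serum-free medium were placed in Transwell inserts with 8 μm pores. The lower chamber held serum-free medium with GAS6 500 ng/mL, and the test compound was added to both sides of the membrane. After 24 h, non-migrated cells were swabbed off. Migrated cells were fixed in 90% ethanol for 1 h, stained with 0.1% crystal violet for 15 min at room temperature, and imaged by microscopy.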

Data set [6] concerns NCI-H1299 cells. As to the kind of experiment: NCI-H1299 cell wound healing assay. Type of data set: cell-based. The following applies: NCI-H1299, GAS6 500 ng/mL, 24 h. In short, it runs like this: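 NCI-H1299 monolayers were scratched, then given GAS6 500 ng/mL alone or with graded concentrations of the test compound for 24 h. Wound closure was imaged at 0 and 24 h, in triplicate.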

The test system of data set [7] is NCI-H1299 cells. Put plainly: NCI-H1299 cell viability under GAS6. The settings on record: same conditions as cell motility; GAS6 500 ng/mL, 24 h. Type of data set: cell-based. The method in brief: (§1)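 NCI-H1299 or SNU449 cells were seeded at low density in growth medium and incubated overnight. They were then stimulated with GAS6 500 ng/mL and treated with graded concentrations of the test compound for 24 h. Viability was read by CCK-8.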

Data set [8] relates to SNU449 cells. Put plainly: SNU449 cell viability under GAS6. The following applies: same conditions as cell motility; GAS6 500 ng/mL, 24 h. It counts as cell-based. The method in brief:
as §1

A further data set concerns E-cadherin expression. As to the kind of experiment: E-cadherin expression in GAS6-stimulated NCI-H1299 cells, immunoblotting. The following applies: NCI-H1299, GAS6 500 ng/mL, 48 h. Type of data set: cell-based.
In data set [9] the test system is AXL signaling pathway. Put plainly: AXL signaling in BaF3/TEL-AXL cells, Western blot. Type of data set: cell-based. The settings on record: 1 h. In short, it runs like this: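 BaF3/TEL-AXL cells in exponential growth were exposed to the test compound at the indicated concentrations for 1 h. Cells were lysed in 1× SDS sample buffer, run on 10% SDS-PAGE and transferred to nitrocellulose.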

For the next data set, the system named is other 55 tested kinases. As to the kind of experiment: Kinase selectivity panel of 62 kinases. The following applies: 100 nmol/L. Type of data set: biochemical, human.
The mark [10] stands for this setting: 20 mg/kg po qd, 7 consecutive days.

Bounds are passed on as bounds.

Chain of c-Met kinase (P08581 25-1390): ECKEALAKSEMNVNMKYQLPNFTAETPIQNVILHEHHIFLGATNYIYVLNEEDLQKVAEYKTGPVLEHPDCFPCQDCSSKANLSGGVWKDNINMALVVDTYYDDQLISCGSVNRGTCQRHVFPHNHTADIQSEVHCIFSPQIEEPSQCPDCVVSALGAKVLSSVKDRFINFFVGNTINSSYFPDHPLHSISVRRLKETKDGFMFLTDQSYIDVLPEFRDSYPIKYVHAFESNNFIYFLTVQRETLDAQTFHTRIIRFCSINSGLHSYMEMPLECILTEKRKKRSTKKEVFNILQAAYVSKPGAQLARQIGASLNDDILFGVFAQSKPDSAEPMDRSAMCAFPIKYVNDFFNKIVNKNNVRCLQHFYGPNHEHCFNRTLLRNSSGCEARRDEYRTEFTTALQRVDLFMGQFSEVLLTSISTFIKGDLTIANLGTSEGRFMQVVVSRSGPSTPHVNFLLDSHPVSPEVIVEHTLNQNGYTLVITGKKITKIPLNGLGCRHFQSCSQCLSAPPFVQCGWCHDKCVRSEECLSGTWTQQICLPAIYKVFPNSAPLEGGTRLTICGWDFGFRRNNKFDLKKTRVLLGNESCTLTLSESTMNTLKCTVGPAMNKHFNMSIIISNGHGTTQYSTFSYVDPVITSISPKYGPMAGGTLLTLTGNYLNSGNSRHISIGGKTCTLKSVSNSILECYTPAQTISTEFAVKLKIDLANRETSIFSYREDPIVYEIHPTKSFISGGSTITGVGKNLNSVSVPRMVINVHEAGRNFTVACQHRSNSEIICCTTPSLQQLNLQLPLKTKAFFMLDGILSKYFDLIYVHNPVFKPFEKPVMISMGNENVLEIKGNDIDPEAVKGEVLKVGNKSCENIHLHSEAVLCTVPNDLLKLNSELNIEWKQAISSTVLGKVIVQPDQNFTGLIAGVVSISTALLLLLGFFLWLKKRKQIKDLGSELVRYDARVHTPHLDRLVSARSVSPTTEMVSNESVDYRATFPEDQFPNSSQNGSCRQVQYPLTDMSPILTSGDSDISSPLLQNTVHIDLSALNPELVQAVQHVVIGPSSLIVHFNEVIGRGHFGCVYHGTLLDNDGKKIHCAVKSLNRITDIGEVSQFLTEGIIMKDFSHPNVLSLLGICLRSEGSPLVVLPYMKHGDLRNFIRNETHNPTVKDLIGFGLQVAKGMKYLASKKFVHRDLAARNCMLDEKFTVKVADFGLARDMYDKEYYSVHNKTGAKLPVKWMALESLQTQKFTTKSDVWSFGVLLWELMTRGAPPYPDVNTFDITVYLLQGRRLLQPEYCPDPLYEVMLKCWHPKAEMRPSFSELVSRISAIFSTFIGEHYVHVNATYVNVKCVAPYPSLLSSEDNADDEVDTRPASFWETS

As for `COc1cc2ncnc(Oc3ccc(NC(=O)c4c5n(n(-c6cccc(F)c6)c4=O)CCCC5)cc3F)c2cc1OC` [Compound 18], in the data set on BaF3/TEL-AXL cells, the half-inhibitory concentration (IC50) – broadly, the concentration at which inhibition is half-maximal – is less than 0.1 nM. In [1] (iv, 5 mg/kg), the total exposure AUC(0-inf) (as a rule, the area under the concentration-time curve extrapolated to infinity) is 42100 ng·h/mL; the AUC(0-t) – broadly, the area under the concentration-time curve up to a stated or last time point – turned out to be 34800 ng·h/mL; the clearance (in general, a measure of how efficiently the substance is removed, as volume per time) was 2.05 mL/min/kg; the half-life (commonly the time in which the quantity being followed falls by half) is 624 min. In data set [1] (po, 10 mg/kg), the AUC(0-inf) turned out to be 16000 ng·h/mL; the AUC(0-t) was 15900 ng·h/mL; the Cmax (in general, the maximum level reached in the sampled fluid or tissue) was determined as 2970 ng/mL; the time of peak concentration (Tmax) (in general, the time from dosing to the highest level) was found to be 2 h. Besides, in data set [1] (po, 10 mg/kg), the bioavailability (usually the share of a dose that reaches the circulation, judged against a reference dose that is usually intravenous) stood at 22.9% and the half-life is 194 min. Moreover, the inhibition of tumour growth (TGI) (as a rule, how far tumour growth fell short of that in controls) in [2] (4 mg/kg po qd, 7 consecutive days) was determined as 89.5%. This molecule also registered a TGI in [2] (setting [10]) of 93.4%. Further, in [2], the “body weight of tumor-bearing mice during the treatment” value is recorded as “no significant body weight loss”.
As for `Nc1nc(Nc2ccc3c(c2)CC[C@@H](N2CCCC2)CC3)nn1-c1cc2c(nn1)-c1ccccc1CCC2` [BGB324, reference compound], the IC50 with BaF3/TEL-AXL cells stood at 95.1 ± 3.7 nM. Also, in the data set with AXL signaling pathway [3], the p-AKT level entry is reported as “significantly inhibited” and the p-STAT3 level entry is “significantly inhibited”. In data set [2] (50 mg/kg po bid), this molecule came in with a TGI of 92.0%.
In the case of `COc1cc2nccc(Oc3ccc(NC(=O)c4c5n(n(-c6ccc(F)cc6)c4=O)CCCC5)cc3)c2cc1OC` [Compound 59], the IC50 at AXL kinase came to 3.5 ± 0.8 nM. The IC50 in the data set with BaF3/TEL-AXL cells came out at 1.5 ± 0.4 nM. On c-Met kinase, the half-maximal inhibitory concentration (IC50) worked out at 17.3 nM. In addition, the IC50 in the data set with EBC-1 cells was 535 nM. In [1] (iv, 5 mg/kg), this molecule had an area under the curve AUC(0-inf) of 21600 ng·h/mL, an area under the curve AUC(0-t) of 20500 ng·h/mL, a clearance of 3.86 mL/min/kg and a half-life of 100 min. In data set [1] (po, 10 mg/kg), the area under the curve AUC(0-inf) amounted to 14900 ng·h/mL, the AUC(0-t) stood at 14800 ng·h/mL, the highest concentration (Cmax) was 2300 ng/mL and the Tmax stood at 1 h. In [1] (po, 10 mg/kg), this molecule had a bioavailability of 36.1% and a half-life of 176 min. Also, the “intratumoral AXL phosphorylation (p-AXL)” value in the data set on AXL phosphorylation is given as “robust inhibitions”. For the same molecule, in the data set with SNU449 cells [4], the SNU449 cell invasion result was “significant inhibition”. Also, the NCI-H1299 cell migration entry in the data set on NCI-H1299 cells [5] is given as “significant reduction”. In addition, the GAS6-accelerated wound healing result in the data set with NCI-H1299 cells [6] was “obviously inhibited”. In the data set with NCI-H1299 cells [7], the “cell viability of NCI-H1299 cells” value was “no significant inhibitory effects”. In addition, the “cell viability of SNU449 cells” value in the data set on SNU449 cells [8] is listed as “no significant inhibitory effects”. The “GAS6-induced downregulation of E-cadherin expression” value with E-cadherin expression was “significantly reversed”. In addition, in the data set on AXL signaling pathway [9], the p-ERK entry is “a bit weaker inhibtion”, the “phosphorylation of AKT” value is “dose-dependently inhibited”, the “phosphorylation of AXL” value is “dose-dependently inhibited” and the “phosphorylation of STAT3” value was “dose-dependently inhibited”. For the same molecule, in the data set with AXL signaling pathway [3], the p-AKT level entry is “significantly inhibited”, the p-ERK entry is recorded as “marginally inhibited”, the p-STAT3 level entry was “significantly inhibited” and the “phosphorylation of AXL induced by GAS6” value is “significantly inhibited”. Also, the “Inhibition rate, other 55 tested kinases” value with other 55 tested kinases is “less than 50%”. In addition, the TGI in data set [2] (setting [10]) was found to be 89.4%. The “body weight of tumor-bearing mice during the treatment” value in [2] is listed as “no significant body weight loss”.
